Experiments:
[1] = biological target: T1, CYP2B6 (Homo sapiens, UniProt P20813); format: in vitro ADME
T1 sequence (P20813 1-491): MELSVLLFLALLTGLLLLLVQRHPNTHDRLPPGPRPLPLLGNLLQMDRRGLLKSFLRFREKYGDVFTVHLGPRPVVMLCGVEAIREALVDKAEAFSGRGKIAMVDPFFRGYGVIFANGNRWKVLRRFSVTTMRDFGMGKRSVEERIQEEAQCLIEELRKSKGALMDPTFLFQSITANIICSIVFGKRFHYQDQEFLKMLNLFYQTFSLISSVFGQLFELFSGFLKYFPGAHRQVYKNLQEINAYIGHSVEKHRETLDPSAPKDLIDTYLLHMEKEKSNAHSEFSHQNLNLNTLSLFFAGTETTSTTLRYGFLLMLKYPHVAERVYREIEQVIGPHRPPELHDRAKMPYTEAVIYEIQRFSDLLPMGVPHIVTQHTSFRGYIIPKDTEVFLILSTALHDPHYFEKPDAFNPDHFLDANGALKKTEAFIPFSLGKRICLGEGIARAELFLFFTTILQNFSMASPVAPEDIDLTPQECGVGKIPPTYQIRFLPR

[2] = [14C] metabolism and excretion study in cynomolgus monkeys; format: in vivo, cynomolgus monkey; conditions: for whole blood‐to‐plasma ratio of total radioactivity: based on AUC0‐last; for recovery of radioactivity: by 168 h postdose
Outline: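 Male and female cynomolgus monkeys received one oral-gavage dose of 80 mg/kg (2 MBq/kg) [14C]-labelled test compound. Blood, urine and faeces were collected at set times up to 168 h for total radioactivity. Metabolites were profiled by high-resolution LC-MS with online fraction collection and offline counting. The blood:plasma ratio was based on AUC0-last.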

[3] = First-in-human study Part 3, 100-mg SDD tablet food effect; format: in vivo; conditions: plasma, oral, 200 mg; for AUC: AUC0‐last; for AUC / Cmax: single 200 mg dose of 100‐mg SDD tablets; for half-life: t1/2, single 200 mg dose of 100‐mg SDD tablets
[4] = biological target: T2, UGT1A1 (Homo sapiens, UniProt P22309); experiment: DDI perpetrator study: dolutegravir probe; format: in vivo; conditions: miricorilant 400 mg once daily as perpetrator
T2 sequence (P22309 26-533): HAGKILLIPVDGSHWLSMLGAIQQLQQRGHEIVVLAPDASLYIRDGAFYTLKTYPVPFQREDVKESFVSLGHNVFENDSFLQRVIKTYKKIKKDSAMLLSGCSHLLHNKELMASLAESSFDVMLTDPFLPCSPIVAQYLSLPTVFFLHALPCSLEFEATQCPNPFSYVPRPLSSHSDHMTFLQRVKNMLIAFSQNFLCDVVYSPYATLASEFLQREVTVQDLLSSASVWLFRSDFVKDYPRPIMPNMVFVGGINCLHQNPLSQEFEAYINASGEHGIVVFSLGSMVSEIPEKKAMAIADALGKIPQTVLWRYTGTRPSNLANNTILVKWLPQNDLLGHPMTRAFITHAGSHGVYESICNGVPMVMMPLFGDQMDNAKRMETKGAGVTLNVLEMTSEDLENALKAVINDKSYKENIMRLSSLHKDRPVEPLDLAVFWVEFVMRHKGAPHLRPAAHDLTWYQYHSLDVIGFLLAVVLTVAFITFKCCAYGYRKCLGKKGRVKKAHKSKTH

[5] = Clinical safety in phase 1 studies; format: in vivo, human
Outline: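 Healthy adult subjects in phase 1 studies received oral single doses, or once-daily doses for up to 14 days, with placebo controls in some parts. They were housed in the clinical pharmacology unit from at least the day before dosing until ≥24 h after the last dose. Treatment-emergent adverse events were recorded and graded for intensity.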

[6] = tested on: liver fat; conditions: patients with presumed MASH; cited from earlier work
[7] = repeated once‐daily dosing for up to 14 days
[8] = single‐dose studies, healthy subjects

O=c1[nH]c(=O)c(Cc2cccc(C(F)(F)F)c2)c([C@H]2CC[C@H](c3ccccc3)CC2)[nH]1 [miricorilant]
inhibition of CYP2B6 [1]: No inhibition
elimination in urine ([2]; female monkeys): 0.74 ± 0.11%
fecal elimination ([2]; female monkeys): 78.51 ± 8.77%
time at which plasma radioactivity was below the limit of detection ([2]; female monkeys): 96 h
whole blood‐to‐plasma ratio of total radioactivity ([2]; female monkeys): 0.66
recovery of radioactivity ([2]; female monkeys): 88.08 ± 4.03%
elimination in urine ([2]; male monkeys): 0.96 ± 0.08%
fecal elimination ([2]; male monkeys): 72.2 ± 11.20%
time at which plasma radioactivity was below the limit of detection ([2]; male monkeys): 144 h
whole blood‐to‐plasma ratio of total radioactivity ([2]; male monkeys): 0.75
recovery of radioactivity ([2]; male monkeys): 80.88 ± 11.60%
AUC ([3]; Fasted, geometric mean (%CV)): 1620 ng·h/mL
AUC ([3]; Fed, geometric mean (%CV)): 3560 ng·h/mL
Cmax ([3]; Fasted, geometric mean (%CV)): 105 ng/mL
Cmax ([3]; Fed, N = 6, geometric mean (%CV)): 184 ng/mL
half-life ([3]; Fasted, geometric mean (%CV)): 21.1 h
half-life ([3]; Fed, geometric mean (%CV)): 19.6 h
clinical inhibition of UGT1A1 [4]: does not inhibit
overall safety and tolerability ([5]; phase 1 studies): safe and well‐tolerated
intensity of TEAEs [5, 7]: mild or moderate
most commonly reported TEAE [5, 7]: headache
deaths or serious adverse events ([5]; repeated‐dose studies): no deaths or treatment‐emergent serious adverse events
discontinuation due to TEAEs [5, 8]: No subjects
intensity of TEAEs [5, 8]: mild or moderate
most commonly reported TEAE [5, 8]: headache
effect on liver fat [6]: rapid and substantial reduction of liver fat

From PMC12709667 (Journal of Clinical Pharmacology, 2025)
